Results taken from ChEMBL document CHEMBL1811814, “Synthesis and evaluation of indole, pyrazole, chromone and pyrimidine based conjugates for tumor growth inhibitory activities--development of highly efficacious cytotoxic agents” (Eur J Med Chem, 2010).

How the values were obtained:
Assay type in all cases: functional
Parameters in all cases: scale not given: the % may be the effect or the level left
HL-60(TB) = experiment: Growth inhibition of human HL-60(TB) cells assessed tumor cell growth at 10^-5 M
Procedure, shortened: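 HL-60(TB), part of the 60-line panel, tested at a single concentration of 10^-5 M. The read-out is percent tumor cell growth relative to untreated growth.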

K562 = experiment: Growth inhibition of human K562 cells assessed tumor cell growth at 10^-5 M
Procedure, shortened: (§1)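 NCI 60-human-tumor-cell-line panel screen. Each compound was tested at a single concentration of 10^-5 M, and percent growth of tumor cells was recorded for each cell line. Growth inhibition was expressed from these percent-growth values.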

MOLT-4 = experiment: Growth inhibition of human MOLT4 cells assessed tumor cell growth at 10^-5 M; procedure, shortened: as §1
[1] = Growth inhibition of human […] cells assessed tumor cell growth at 10^-5 M; procedure, shortened: as §1
SR = experiment: Growth inhibition of human SR cells assessed tumor cell growth at 10^-5 M
Procedure, shortened: (§2)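 Single-dose screen at 10^-5 M across the 60 human tumor cell line panel, run to NCI standards. The value is the percent growth of each cell line in the presence of compound. Compounds active at this dose moved on to five-concentration testing (10^-4 to 10^-8 M).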

A549 = experiment: Growth inhibition of human A549 cells assessed tumor cell growth at 10^-5 M; procedure, shortened: as §1
EKVX = experiment: Growth inhibition of human EKVX cells assessed tumor cell growth at 10^-5 M; procedure, shortened: as §1
HOP-62 = experiment: Growth inhibition of human HOP62 cells assessed tumor cell growth at 10^-5 M; procedure, shortened: as §1
NCI-H226 = experiment: Growth inhibition of human NCI-H226 cells assessed tumor cell growth at 10^-5 M; procedure, shortened: as §1
NCI-H23 = experiment: Growth inhibition of human NCI-H23 cells assessed tumor cell growth at 10^-5 M; procedure, shortened: as §1
NCI-H322M = experiment: Growth inhibition of human NCI-H322M cells assessed tumor cell growth at 10^-5 M; procedure, shortened: as §1
NCI-H460 = experiment: Growth inhibition of human NCI-H460 cells assessed tumor cell growth at 10^-5 M; procedure, shortened: as §1
NCI-H522 = experiment: Growth inhibition of human NCI-H522 cells assessed tumor cell growth at 10^-5 M; procedure, shortened: as §1
COLO 205 = experiment: Growth inhibition of human COLO205 cells assessed tumor cell growth at 10^-5 M; procedure, shortened: as §1
HCT-116 = experiment: Growth inhibition of human HCT116 cells assessed tumor cell growth at 10^-5 M; procedure, shortened: as §1
HCT-15 = experiment: Growth inhibition of human HCT15 cells assessed tumor cell growth at 10^-5 M; procedure, shortened: as §1
HT-29 = experiment: Growth inhibition of human HT-29 cells assessed tumor cell growth at 10^-5 M; procedure, shortened: as §1
KM12 = experiment: Growth inhibition of human KM12 cells assessed tumor cell growth at 10^-5 M; procedure, shortened: as §1
SW-620 = experiment: Growth inhibition of human SW620 cells assessed tumor cell growth at 10^-5 M; procedure, shortened: as §2
SF-268 = experiment: Growth inhibition of human SF268 cells assessed tumor cell growth at 10^-5 M; procedure, shortened: as §1
SF-295 = experiment: Growth inhibition of human SF295 cells assessed tumor cell growth at 10^-5 M; procedure, shortened: as §1
SF-539 = experiment: Growth inhibition of human SF539 cells assessed tumor cell growth at 10^-5 M; procedure, shortened: as §1
SNB-19 = experiment: Growth inhibition of human SNB19 cells assessed tumor cell growth at 10^-5 M; procedure, shortened: as §2
SNB-75 = experiment: Growth inhibition of human SNB75 cells assessed tumor cell growth at 10^-5 M; procedure, shortened: as §2
U-251 = experiment: Growth inhibition of human U251 cells assessed tumor cell growth at 10^-5 M; procedure, shortened: as §2
LOX IMVI = experiment: Growth inhibition of human LOXIMVI cells assessed tumor cell growth at 10^-5 M; procedure, shortened: as §1
Malme-3M = experiment: Growth inhibition of human MALME-3M cells assessed tumor cell growth at 10^-5 M; procedure, shortened: as §1
M14 = experiment: Growth inhibition of human M14 cells assessed tumor cell growth at 10^-5 M; procedure, shortened: as §1
MDA-MB-435 = experiment: Growth inhibition of human MDA-MB-435 cells assessed tumor cell growth at 10^-5 M; procedure, shortened: as §1
SK-MEL-2 = experiment: Growth inhibition of human SK-MEL-2 cells assessed tumor cell growth at 10^-5 M; procedure, shortened: as §1
SK-MEL-28 = experiment: Growth inhibition of human SK-MEL-28 cells assessed tumor cell growth at 10^-5 M; procedure, shortened: as §1
SK-MEL-5 = experiment: Growth inhibition of human SK-MEL-5 cells assessed tumor cell growth at 10^-5 M; procedure, shortened: as §1
UACC-62 = experiment: Growth inhibition of human UACC62 cells assessed tumor cell growth at 10^-5 M; procedure, shortened: as §2
IGROV-1 = experiment: Growth inhibition of human IGROV1 cells assessed tumor cell growth at 10^-5 M; procedure, shortened: as §1
OVCAR-3 = experiment: Growth inhibition of human OVCAR3 cells assessed tumor cell growth at 10^-5 M; procedure, shortened: as §1
OVCAR-4 = experiment: Growth inhibition of human OVCAR4 cells assessed tumor cell growth at 10^-5 M; procedure, shortened: as §1
OVCAR-5 = experiment: Growth inhibition of human OVCAR5 cells assessed tumor cell growth at 10^-5 M; procedure, shortened: as §1
OVCAR-8 = experiment: Growth inhibition of human OVCAR8 cells assessed tumor cell growth at 10^-5 M; procedure, shortened: as §1
NCI/ADR-RES = experiment: Growth inhibition of human NCI/ADR-RES cells assessed tumor cell growth at 10^-5 M; procedure, shortened: as §1
SK-OV-3 = experiment: Growth inhibition of human SKOV3 cells assessed tumor cell growth at 10^-5 M; procedure, shortened: as §1
786-0 = experiment: Growth inhibition of human 786-0 cells assessed tumor cell growth at 10^-5 M; procedure, shortened: as §1
A498 = experiment: Growth inhibition of human A498 cells assessed tumor cell growth at 10^-5 M; procedure, shortened: as §1
ACHN = experiment: Growth inhibition of human ACHN cells assessed tumor cell growth at 10^-5 M; procedure, shortened: as §1
CAKI-1 = experiment: Growth inhibition of human Caki1 cells assessed tumor cell growth at 10^-5 M; procedure, shortened: as §1
RXF 393 = experiment: Growth inhibition of human RXF393 cells assessed tumor cell growth at 10^-5 M; procedure, shortened: as §1
SN12C = experiment: Growth inhibition of human SN12C cells assessed tumor cell growth at 10^-5 M; procedure, shortened: as §1
TK-10 = experiment: Growth inhibition of human TK10 cells assessed tumor cell growth at 10^-5 M; procedure, shortened: as §2
UO-31 = experiment: Growth inhibition of human UO31 cells assessed tumor cell growth at 10^-5 M; procedure, shortened: as §2
PC-3 = experiment: Growth inhibition of human PC3 cells assessed tumor cell growth at 10^-5 M; procedure, shortened: as §1
DU-145 = experiment: Growth inhibition of human DU145 cells assessed tumor cell growth at 10^-5 M; procedure, shortened: as §1
MCF7 = experiment: Growth inhibition of human MCF7 cells assessed tumor cell growth at 10^-5 M; procedure, shortened: as §1
MDA-MB-231 = experiment: Growth inhibition of human MDA-MB-231 cells assessed tumor cell growth at 10^-5 M; procedure, shortened: as §1
[2] = Growth inhibition of human Hs 578T cells assessed tumor cell growth at 10^-5 M; procedure, shortened: as §1
T47D = experiment: Growth inhibition of human T47D cells assessed tumor cell growth at 10^-5 M; procedure, shortened: as §2
MDA-MB-468 = experiment: Growth inhibition of human MDA-MB-468 cells assessed tumor cell growth at 10^-5 M; procedure, shortened: as §1

`Cc1ccc(S(=O)(=O)N2C(=O)/C(=C\c3cn(S(=O)(=O)c4ccc(C)cc4)c4ccccc34)c3ccccc32)cc1` showed an Activity (HL-60(TB)) of 85.6%, an Activity (K562) of 83.9% and an Activity (MOLT-4) of 90.4%. The Activity [1] was 92.6%, the Activity (SR) was 70.4% and the Activity (A549) was 87.4%. For the same compound, the Activity (EKVX) was 99.9%, the Activity (HOP-62) was 80.2% and the Activity (NCI-H226) was 97.5%. The Activity (NCI-H23) was 96.5%, the Activity (NCI-H322M) was 102.4% and the Activity (NCI-H460) was 93.2%. For the same compound, the Activity (NCI-H522) was 49.7%, the Activity (COLO 205) was 107.3% and the Activity (HCT-116) was 83.1%. For the same compound, the Activity (HCT-15) was 97.4%, the Activity (HT-29) was 90% and the Activity (KM12) was 103.9%. It also gave an Activity (SW-620) of 94.8%, an Activity (SF-268) of 84.9% and an Activity (SF-295) of 91.8%. The Activity (SF-539) was 88%, the Activity (SNB-19) was 82.9% and the Activity (SNB-75) was 40.2%. For the same compound, the Activity (U-251) was 76.2%, the Activity (LOX IMVI) was 82.3% and the Activity (Malme-3M) was 97.7%. For the same compound, the Activity (M14) was 100.7%, the Activity (MDA-MB-435) was 109.2% and the Activity (SK-MEL-2) was 68.1%. It also gave an Activity (SK-MEL-28) of 100.5%, an Activity (SK-MEL-5) of 98.1% and an Activity (UACC-62) of 82.1%. For the same compound, the Activity (IGROV-1) was 105%, the Activity (OVCAR-3) was 107.8% and the Activity (OVCAR-4) was 100.5%. For the same compound, the Activity (OVCAR-5) was 96.2%, the Activity (OVCAR-8) was 76% and the Activity (NCI/ADR-RES) was 95.6%. For the same compound, the Activity (SK-OV-3) was 81%, the Activity (786-0) was 71.2% and the Activity (A498) was 96.8%. The Activity (ACHN) was 91.3%, the Activity (CAKI-1) was 89.6% and the Activity (RXF 393) was 77%. The Activity (SN12C) was 98.9%, the Activity (TK-10) was 65.5% and the Activity (UO-31) was 77.1%. For the same compound, the Activity (PC-3) was 71.7%, the Activity (DU-145) was 100% and the Activity (MCF7) was 93.9%. It also gave an Activity (MDA-MB-231) of 84.2%, an Activity [2] of 74.8% and an Activity (T47D) of 94.8%. For the same compound, the Activity (MDA-MB-468) was 103.8%.
